Assay results reported in ChEMBL document CHEMBL4513216, “Probing the Open Global Health Chemical Diversity Library for Multistage-Active Starting Points for Next-Generation Antimalarials” (ACS Infect Dis, 2020).

Experiment: Toxicity liver stage against HepG2, at 10uM
Type: cell-based
Parameters: test concentration 10 uM, cell line HepG2-A16-CD81EGFP
Details: human, HepG2-A16-CD81EGFP cells; read-out: INHIBITION
In short: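 Uninfected HepG2-A16-CD81EGFP cells, 3 × 10^3 per well, 1536-well, plated on prespotted compound at 10 μM final, parasite-free screening media added to match infected plates; puromycin 10 μM positive, DMSO 0.5% negative; run in parallel with 48 h PbLuc assay at 37 °C, 5% CO2; viability by CellTiter-Glo luminescence, normalized to controls.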

Row | Compound | cytotoxicity at 10 µM [%]
1 | CN(Cc1ccc(Br)s1)Cn1nc(-c2ccccc2)oc1=O | 4.86
2 | CN(C)C(=O)Cc1ccc(-c2cccc3c2CCNC3)cc1 | 2.28
3 | CC(C)CN1CCN(C)C2(CCN(Cc3ccsc3)CC2)C1=O | 4.08
4 | CCn1cc(CN(C)S(=O)(=O)c2ccc(C)c(C)c2)cn1 | 9.65
5 | CC(=O)N1CCC(c2nn(C)c(=O)n2-c2ccccc2)CC1 | -2.05
6 | O=S(=O)(c1ccc(Cl)cc1)N1CCN(CCCn2ccnc2)CC1 | -6.18
7 | CC(C)(C)C(NC(=O)CCS(C)(=O)=O)c1ccc(F)cc1F (stereo unspecified) | -0.189
8 | Cc1cc(N(C)C)nc(N2CCN(C(C)c3nc(C)no3)CC2)n1 (stereo unspecified) | 2.33
9 | Fc1cnc(N2C[C@@H]3C[C@@H](c4nc(C5CC5)cs4)O[C@@H]3C2)nc1 | 22.8
10 | O=C(NS(=O)(=O)c1cnn(-c2ccccc2F)c1)c1ccco1 | -8.86
11 | CN(Cc1cc(C2CC2)on1)C(=O)CN1C(=O)OC(C)(C)C1=O | -127
12 | Cn1ncc(C2CC(=O)NCc3nc4sccn4c32)c1C1CC1 (stereo unspecified) | -5.01
13 | Cc1noc(CN2CCC(Cc3ccc(F)cc3)CC2)n1 | 11.3
14 | Cn1cc(-c2cnc3n2CCC32CCN(S(C)(=O)=O)CC2)cn1 | -127
15 | Cc1nn(C)c2c(=O)n(C(C)C)c(NCC3CCCO3)nc12 (stereo unspecified) | 13.9
16 | CS(=O)(=O)NCc1n[nH]c2c1CCN(C(=O)c1ccsc1)C2 | 4.01
17 | CN1CCC(c2cccc(-c3cccc(C(=O)O)c3)n2)CC1 | -6.55
18 | CS(=O)(=O)NCCCNC(=O)NCc1ccccc1 | -3.54
19 | N#CCC1CC(c2ccc(F)cc2)=NO1 (stereo unspecified) | -2.37
20 | Cc1nn(C)c(C)c1C1COCCN1C(=O)c1ccccc1 (stereo unspecified) | -10.2
21 | Oc1cccc(CNC2CCN(CCc3ccncc3)CC2)c1 | -1.56
22 | Cn1c(C2CCCCN2C(=O)CN2CCCC2=O)nc2ccccc21 (stereo unspecified) | -0.62
23 | CCCc1nc(CNC(=O)Cc2csc(C)n2)cs1 | -10.6

Row | Compound | cytotoxicity at 10 µM [%]
24 | CCOC1(C)C(=O)c2ccccc2N1Nc1ccccc1C(=O)CC (stereo unspecified) | 12.9
25 | CCc1nnc(CN(C)Cc2nc(-c3ccccc3Cl)oc2C)o1 | -7.43
26 | c1ccc(OCC2C[C@@H]3[C@@H](C2)OCCN3Cc2ccoc2)nc1 (stereo partly specified) | -0.514
27 | Cc1ccc(CNCCOc2ccc(S(C)(=O)=O)cc2)cc1 | -9.12
28 | O=C(c1nc(Cc2c[nH]c3ccccc23)no1)N1CCOCC1 | 11.1
29 | CC(O)CN(Cc1cccc(C(=O)N(C)C)c1)c1ccccc1 (stereo unspecified) | 2.45
30 | O=C(NC1CCCCC1)C1CCCN(C(=O)Nc2ccccn2)C1 (stereo unspecified) | 3.57
31 | Cc1cc(CN2C[C@@H]3COC[C@]3(COCc3csc(C)n3)C2)no1 | 1.17
32 | CN(Cc1n[nH]c2c1CCC2)C(=O)c1cc(-c2cccn2C)n[nH]1 | 5.12
33 | Cc1nccn1-c1ccc(=O)n(CCNC(=O)Cc2ccccc2)n1 | -4.17
34 | CC1CCC(O)(CSc2nnnn2C)CC1 (stereo unspecified) | -8.03
35 | Cc1cc(CN2CCN(C(=O)NC(C)Cn3ccnc3)CC2)on1 (stereo unspecified) | -7.42
36 | c1cnc(N2CC3(CCN(Cc4cccnc4)C3)C2)nc1 | -4.87
37 | CCCc1nc(N2CCN(CC)CC2)c2c(n1)c(C)nn2CC | -9.41
38 | O=C(c1cnccn1)N1CCC2(CCCN(Cc3ccoc3)C2)C1 (stereo unspecified) | -139
39 | COCC(=O)Nc1ccc(-c2noc([C@@H]3CCCN3C)n2)cn1 | 6.65
40 | CC(C)OCCN1CCC(N2CCN(C)C2=O)CC1 | -11.4
41 | CN(C(=O)c1cn(C)cn1)[C@@H]1CCC[C@@H](Oc2ccccc2)[C@@H]1O | 23
42 | Cc1ccc(C(=O)NCCS(=O)(=O)Cc2ccccc2)c(C)c1 | -5.09
43 | COc1ccccc1CCNC(=O)NC(C)COCC(F)(F)F (stereo unspecified) | 8.91
44 | N#Cc1ccc(F)c(CN2CCCCC2Cn2cccn2)c1 (stereo unspecified) | -0.674
45 | O=C1Cc2cc(NC(=O)N3CCCN(Cc4cccs4)CC3)ccc2N1 | 0.929
46 | OC12CCC(CC1)N(Cc1ccc(F)cc1)C2CN1CCOCC1 (stereo unspecified) | 5.29

Row | Compound | cytotoxicity at 10 µM [%]
47 | O=C1Nc2ccccc2CNC12CCN(CC1CCNC1)CC2 (stereo unspecified) | 6.61
48 | CO[C@@H]1CCN(Cc2ccoc2)C[C@@H]1Cc1ccccc1 | 16.5
49 | COCC(=O)N1CCN(c2ccc(C(=O)OC)cc2)CC1C (stereo unspecified) | -14.2
50 | COCCNC(=O)c1nc(NS(=O)(=O)c2ccccc2)sc1C | 9.18
51 | CCCc1cc(CNC(=O)C2CCOc3ccccc3C2)on1 (stereo unspecified) | -3.8
52 | O=C(c1ccoc1)N1CCC2(CC1)C(=O)N(CC1CC1)c1ccccc12 | 10.7
53 | Cn1nnc2c1C(COCc1cccnc1)CN(Cc1ccoc1)C2 (stereo unspecified) | -2.55
54 | CCC(CC)(CNC(=O)c1cccn1Cc1cccnc1)N(C)C | -53.6
55 | CCCC(C#N)NC(=O)Cc1csc(CC)n1 (stereo unspecified) | -2.08
56 | O=C(NCc1ccccc1Cl)c1[nH]nc2c1CS(=O)(=O)CC2 | -0.908
57 | CC(=O)Nc1ccc(SCC(O)COCc2ccc3c(c2)OCO3)cc1 (stereo unspecified) | 3.56
58 | Cc1cc(C(F)(F)F)c2c(C3CCCN(C(=O)C4CC4)C3)noc2n1 (stereo unspecified) | -25.1
59 | CCOC(=O)CC1CCCCN1C(=O)c1cnc(C)cn1 (stereo unspecified) | 0.957
60 | COc1ccc(F)c(CNC2CCCc3nc(N(C)C)ncc32)c1 (stereo unspecified) | 1.81
61 | CC(C)C[C@H](N)c1nnc(SCC(N)=O)o1 | 4.95
62 | CCn1ccnc1CN1CCN(C(C)C(=O)NC2CCCC2)CC1 (stereo unspecified) | -4.86
63 | c1coc(CN2Cc3nccn3CC(Cn3cncn3)C2)c1 (stereo unspecified) | -7.18
64 | Cc1nc(CN2C(=O)COC3(CCN(CC4CC4)CC3)C2C)cs1 (stereo unspecified) | -131
65 | COCC1CN(C(=O)c2ccco2)Cc2cn(C)nc21 (stereo unspecified) | 9.08
66 | Cn1c(CN2CCOC(CNc3cccnn3)C2)nnc1C1CC1 (stereo unspecified) | 5.18
67 | Cc1cccc2cc(CN3CCC(N4CCOCC4)CC3)c(=O)[nH]c12 | -12
68 | NC(=O)CN1CCOCC(Cc2ccccc2)C1 (stereo unspecified) | 0.579
69 | c1cn(-c2ccc(CN3CCOC(Cn4cncn4)C3)cc2)cn1 (stereo unspecified) | 1.25

Row | Compound | cytotoxicity at 10 µM [%]
70 | Cc1cc(C(=O)NCC(C)C)nn1C | -0.971
71 | CC(C)CN1CC(C(=O)NCCc2c[nH]cn2)CC1=O (stereo unspecified) | -3.62
72 | Cc1nc(CC(=O)N2c3ccccc3OCC2C)cs1 (stereo unspecified) | -6.53
73 | O=C(N[C@@H]1CN(Cc2cccs2)[C@@H]2CCCO[C@@H]21)C1CC1 | 3.63
74 | CN(Cc1ccco1)Cc1ccccc1CNC(=O)c1cnccn1 | 17.1
75 | CCOC(C)c1noc(CN(C)C(=O)C2C(C)(C)C2(C)C)n1 (stereo unspecified) | 9.5
76 | Cc1ccccc1OCCN1CCCC(c2cc(C(N)=O)[nH]n2)C1 (stereo unspecified) | -14.3
77 | Cn1c(C2CC2)nc2c1CCN(CC(=O)Nc1nccs1)C2 | -9.83
78 | Cc1cc(C(F)(F)F)nc(C2CCN(C(=O)CO)CC2)n1 | -2.14
79 | Cc1cnn(C2CCCN(C(=O)c3cccc(Cn4ccnc4)c3)C2)c1 (stereo unspecified) | -1.03
80 | Cc1c(-c2nnc(SCC(=O)O)n2C(C)c2ccccc2)cnn1C (stereo unspecified) | -5.43
81 | Cc1sc(CS(C)(=O)=O)nc1-c1ccc(Cl)cc1 | -4.07
82 | CC(=O)N(Cc1noc(C)n1)C1CCN(Cc2ccc(C#N)cc2)C1 (stereo unspecified) | -3.66
83 | Cc1nnc(N2C[C@H](OCc3cccnc3)[C@H]3OCCC[C@H]32)s1 | 10.8
84 | CNC(=O)c1ccc(CN(C(=O)c2scnc2C)C2CC2)cc1 | -3.09
85 | COc1cc(C(=O)N(CCC#N)Cc2ccccn2)ccc1C | 11.3
86 | CC(CCc1ccc(O)cc1)NC1CCN(C(=O)C(C)C)CC1 (stereo unspecified) | -4.89
87 | COc1ccccc1Cc1nnc(SCCS(C)(=O)=O)o1 | 5.89
88 | Cc1csc2c(=O)n(C(C)Cc3cccnc3)cnc12 (stereo unspecified) | 9.98
89 | CC(=O)N1CCC(c2ccnc(Nc3cncnc3)n2)CC1 | -33.2
90 | Cc1nc(C)c2c(n1)CCN(Cc1nccn1C)CC2 | -122
91 | CCOC1CCN(C(=O)NCCc2ccn(-c3ccccc3)n2)CC1 | -0.088
92 | Clc1ccc(OCCc2cc(C3CCN(c4ncccn4)C3)n[nH]2)cc1 (stereo unspecified) | 7.45

Row | Compound | cytotoxicity at 10 µM [%]
93 | CCCN(CC(=O)NC)C(=O)c1ccc(-c2nc(C)cs2)cc1 | -20.8
94 | Fc1ccc([C@@H]2COC[C@H]2NCc2cccc(F)c2)cc1 | -2.92
95 | NC(=O)CSc1ccccc1NCc1nc(Cc2ccccc2)no1 | 7.04
96 | Cc1noc2ncc(C(=O)N3CCCC3c3cnn(C)c3)cc12 (stereo unspecified) | -6.2
97 | COC(=O)N1CCCCC1C(=O)N1CCN(c2cccnc2)CC1 (stereo unspecified) | -10.6
98 | Cc1cnn(CCNCc2ccc(OCc3cscn3)cc2)c1 | -5.48
99 | O=c1c2c[nH]c(N3CCCC3)nc-2cn1CCc1ccc(Cl)cc1 | 11.9
100 | CN(C)C(C(=O)N1CCC(CCO)CC1)c1ccccc1F (stereo unspecified) | 5.88
101 | CCN(Cc1ccoc1)C(C(N)=O)c1ccc(C#N)cc1 (stereo unspecified) | -18.6
102 | NC(=O)C1Cn2ccnc2C2(CCN(C(=O)c3ccncc3)CC2)O1 (stereo unspecified) | -103
103 | c1cc(CN2C[C@@H]3OCCN(CC4CCCO4)[C@@H]3C2)ccn1 (stereo partly specified) | -80.2
104 | O=C(NCc1ccco1)Nc1cccc(S(=O)(=O)C(F)F)c1 | -54.8
105 | CN(Cc1ccco1)[C@@H]1CN(C(=O)c2cnccn2)C[C@@H]2CCCO[C@@H]21 | 3.25
106 | O=C1CC[C@H]2[C@@H](CCN2Cc2ccco2)N1 | 2.82
107 | C=c1nc(NC)sc1=C1NC(c2c(C)ncc3c2CCNC3)=NO1 | 1.67
108 | CC(C)COC(C)C(=O)NCc1ccc(OC(C)C)nc1 (stereo unspecified) | 2.12
109 | C1Cc2nc(CCNc3nc(C4CC4)nc4c3CCNCC4)sc2C1 | -10.4
110 | CCOc1cccc(C(C(=O)O)N(C)Cc2cc(C)no2)c1 (stereo unspecified) | 4.64
111 | O=C(CCN1CCCO1)N1CC[C@@H](CNC(=O)N2CCCC2)[C@H](O)C1 | 0.275
